This note sets out measurements from ChEMBL document CHEMBL3102842, “Direct synthesis of C3-mono-functionalized oxindoles from N-unprotected 2-oxindole and their antileishmanial activity” (Bioorg Med Chem, 2014).

Broadly, the EC50 is the concentration at which the effect is half-maximal. By EC95 is commonly meant the point of the concentration-response curve where the effect stands at 95%.

Series [1] is described as follows: Cytotoxicity against mouse RAW264.7 cells after 48 hrs by MTT assay. Type of series: cell-based. To be noted: read-out: TC50. The gist of the method:
(§1)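 RAW 264.7 cells in RPMI 1640 with L-glutamine, 10% FBS and penicillin/streptomycin, seeded at 1×10^5 cells/well and left to adhere overnight at 37 °C, 5% CO2. Compounds at 10, 50 and 100 µg/mL, 37 °C. MTT (5 mg/mL) added for 4 h, formazan dissolved in DMSO, A540 read. Survival expressed as percent of untreated control, in triplicate. TC50 taken as the 50% macrophage-death concentration.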
For orientation: Formazan colour is commonly taken as a measure of viable cells.

For series [2], the system named is Leishmania infantum. The experiment in a line: Antileishmanial activity against Leishmania infantum zymodeme MON-1 promastigotes assessed as parasite survival at 10 to 100 ug/ml after 48 hrs. The format is functional. Summed up:
(§2)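 Log-phase promastigotes from 26 °C Schneider's Drosophila medium with 10% heat-inactivated FCS, pH 7.2, adjusted to 5×10^6 parasites/mL. Compounds in DMSO (≤1% v/v) at 10–100 µg/mL, incubated at 26 °C. Surviving promastigotes counted in a Neubauer chamber and compared with drug-free controls.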

Series [3] relates to Leishmania infantum. In words: Antileishmanial activity against Leishmania infantum zymodeme MON-1 axenic amastigotes assessed as parasite survival after 24 hrs. The format is functional, organism-based. To be noted: zymodeme MON-1, 24 h. Summed up: (§3)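 Axenic amastigotes grown cell-free at 37 °C, 5% CO2 in MAA/20 (modified medium 199 with Hank's salts, tryptocasein, glucose, glutamine, NaHCO3, hemin, 25 mM HEPES, pH 6.5, 20% heat-inactivated FBS). Compounds in DMSO (≤1% v/v) at 10–100 µg/mL, 37 °C. Viability read after TO-PRO-3 staining (10 min, room temperature) by ImageStream imaging cytometry, ≥10,000 events per sample.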

The nature of series [4]: Therapeutic index, ratio of TC50 for mouse RAW264.7 cells to EC50 for Leishmania infantum zymodeme MON-1 axenic amastigotes. To be noted: read-out: TI. Summed up:
(§4)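 Index calculated as TC50 on RAW 264.7 macrophages (MTT assay) divided by EC50 on L. infantum promastigotes or axenic amastigotes, using the same incubation time (24 or 48 h) for both.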

Series [5] can be described thus: Cytotoxicity against mouse RAW264.7 cells after 24 hrs by MTT assay. The note with it: read-out: TC50. Type of series: cell-based. Summed up:
as §1

Series [6] deals with Leishmania infantum. In words: Antileishmanial activity against Leishmania infantum zymodeme MON-1 promastigotes assessed as parasite survival after 48 hrs. To be noted: zymodeme MON-1, 48 h. The format is functional, organism-based. The gist of the method:
as §2

Series [7] concerns Leishmania infantum. In words: Antileishmanial activity against Leishmania infantum zymodeme MON-1 promastigotes assessed as parasite survival after 24 hrs. Type of series: functional, organism-based. To be noted: zymodeme MON-1, 24 h. The gist of the method:
as §2

A short description of series [8]: Therapeutic index, ratio of TC50 for mouse RAW264.7 cells to EC50 for Leishmania infantum zymodeme MON-1 promastigotes after 24 hrs. The note with it: read-out: TI. The gist of the method:
as §4

Series [9] is described as follows: Therapeutic index, ratio of TC50 for mouse RAW264.7 cells to EC50 for Leishmania infantum zymodeme MON-1 axenic amastigotes after 48 hrs. The note with it: read-out: TI. Summed up:
as §4

Series [10] relates to Leishmania infantum. In words: Antileishmanial activity against Leishmania infantum zymodeme MON-1 axenic amastigotes assessed as parasite survival after 48 hrs. Type of series: functional, organism-based. To be noted: zymodeme MON-1, 48 h. The gist of the method:
as §3

Series [11] can be described thus: Therapeutic index, ratio of TC50 for mouse RAW264.7 cells to EC50 for Leishmania infantum zymodeme MON-1 promastigotes after 48 hrs. To be noted: read-out: TI. The gist of the method: as §4

SMILES strings stand for the structures. ≈ marks a conversion by molar mass, not a printed value.

For the compound `O=C1C[C@@H](c2ccc(Cl)cc2)C2(C(=O)Nc3ccccc32)[C@H](c2ccc(Cl)cc2)C1`, the CC50 at 48 h in series [1] worked out at 21.3 µg/mL (≈ 48.8 µM). In addition, the Activity in the series with Leishmania infantum [2] is listed as over 74%. Also, the EC50 in the series on Leishmania infantum [3] turned out to be 21 µg/mL (≈ 48.1 µM); in the series with Leishmania infantum [6], 5.1 µg/mL (≈ 11.7 µM); in the series on Leishmania infantum [7], 23.4 µg/mL (≈ 53.6 µM); in the series on Leishmania infantum [10] it was 4.9 µg/mL (≈ 11.2 µM). In addition, the EC95 with Leishmania infantum [3] came to 75.2 µg/mL (≈ 172 µM); in the series with Leishmania infantum [6], 72.1 µg/mL (≈ 165 µM); with Leishmania infantum [7], 77.1 µg/mL (≈ 177 µM); in the series with Leishmania infantum [10] it was 69.9 µg/mL (≈ 160 µM). For the same compound, the selectivity ratio in [4] is 2.1. Besides, the CC50 at 24 h in series [5] amounted to 44 µg/mL (≈ 101 µM). The selectivity ratio at 24 h in [8] was 1.8. Further, the selectivity ratio at 48 h is 4.4 in [9] and 4.2 in series [11].
For the compound `O=C(CC(c1cccc(Cl)c1)C1C(=O)Nc2ccccc21)c1ccccc1` (stereo not given), the CC50 at 48 h in series [1] amounted to 116 µg/mL (≈ 309 µM). The EC50 with Leishmania infantum [3] came to 30.5 µg/mL (≈ 81.1 µM); with Leishmania infantum [6], 13.2 µg/mL (≈ 35.1 µM); in the series on Leishmania infantum [7], 31.6 µg/mL (≈ 84.1 µM); in the series on Leishmania infantum [10], 12.5 µg/mL (≈ 33.3 µM). The EC95 with Leishmania infantum [3] turned out to be 80.2 µg/mL (≈ 213 µM); in the series with Leishmania infantum [6] it was 74 µg/mL (≈ 197 µM); in the series with Leishmania infantum [7], 85.5 µg/mL (≈ 227 µM); in the series on Leishmania infantum [10], 71.5 µg/mL (≈ 190 µM). In addition, the selectivity ratio in [4] came out at 6.3. The CC50 at 24 h in series [5] is 193 µg/mL (≈ 514 µM). The selectivity ratio at 24 h in series [8] amounted to 6.1. The selectivity ratio at 48 h was found to be 9.3 in [9] and 8.8 in series [11].
For `O=C(/C=C/c1ccccc1)c1ccccc1` [CHALCONE], in series [1], the CC50 at 48 h stood at 30.7 µg/mL (≈ 147 µM). Moreover, the EC50 was determined as 5.1 µg/mL (≈ 24.5 µM) in the series on Leishmania infantum [3], 1.5 µg/mL (≈ 7.2 µM) in the series on Leishmania infantum [6], 5.7 µg/mL (≈ 27.4 µM) in the series with Leishmania infantum [7] and 1.3 µg/mL (≈ 6.24 µM) with Leishmania infantum [10]. Moreover, the EC95 with Leishmania infantum [3] stood at 79.5 µg/mL (≈ 382 µM); in the series on Leishmania infantum [6], 71.1 µg/mL (≈ 341 µM); with Leishmania infantum [7], 83.5 µg/mL (≈ 401 µM); in the series with Leishmania infantum [10], 69.9 µg/mL (≈ 336 µM). For the same compound, the selectivity ratio in series [4] came out at 5.5. In [5], the CC50 at 24 h is 28.1 µg/mL (≈ 135 µM). Moreover, the selectivity ratio at 24 h in [8] worked out at 4.9. Moreover, the selectivity ratio at 48 h stood at 23.7 in [9] and 20.1 in [11].
Consider `O=C1Cc2ccccc2N1` [OXINDOLE], for which, in [1], the CC50 at 48 h turned out to be 154 µg/mL (≈ 1160 µM). The EC50 was found to be 199 µg/mL (≈ 1490 µM) with Leishmania infantum [3], 72.4 µg/mL (≈ 544 µM) with Leishmania infantum [6], 232 µg/mL (≈ 1750 µM) with Leishmania infantum [7] and 69.5 µg/mL (≈ 522 µM) in the series on Leishmania infantum [10]. Besides, the EC95 turned out to be 430 µg/mL (≈ 3230 µM) in the series on Leishmania infantum [3], 146 µg/mL (≈ 1100 µM) in the series with Leishmania infantum [6], 447 µg/mL (≈ 3360 µM) with Leishmania infantum [7] and 136 µg/mL (≈ 1020 µM) in the series on Leishmania infantum [10]. Further, in series [4], the selectivity ratio is 0.6. The CC50 at 24 h in [5] was determined as 126 µg/mL (≈ 945 µM). Also, the selectivity ratio at 24 h in [8] was 0.5. In addition, the selectivity ratio at 48 h in series [9] came out at 2.2; in series [11], 2.1.
Take `COc1ccc([C@H](CC(=O)c2ccccc2)[C@H]2C(=O)Nc3ccccc32)cc1` (relative stereo): the CC50 at 48 h in series [1] is 35.4 µg/mL (≈ 95.3 µM). Besides, the 50% effective concentration (EC50) was 24.2 µg/mL (≈ 65.2 µM) in the series on Leishmania infantum [3], 14.2 µg/mL (≈ 38.2 µM) in the series with Leishmania infantum [6], 29.7 µg/mL (≈ 80 µM) in the series with Leishmania infantum [7] and 13.1 µg/mL (≈ 35.3 µM) with Leishmania infantum [10]. The EC95 with Leishmania infantum [3] worked out at 75.4 µg/mL (≈ 203 µM); in the series with Leishmania infantum [6] it was 74 µg/mL (≈ 199 µM); in the series on Leishmania infantum [7] it was 78.5 µg/mL (≈ 211 µM); with Leishmania infantum [10], 71.2 µg/mL (≈ 192 µM). In addition, the selectivity ratio in series [4] was 1.7. The CC50 at 24 h in [5] was 41 µg/mL (≈ 110 µM). Besides, in series [8], the selectivity ratio at 24 h is 1.3. Also, the selectivity ratio at 48 h worked out at 2.7 in series [9] and 2.5 in [11].
In the case of `O=C(C[C@@H](c1ccccc1)[C@H]1C(=O)Nc2ccccc21)c1ccccc1` (relative stereo), the CC50 at 48 h in series [1] was 66.6 µg/mL (≈ 195 µM). Also, the EC50 stood at 15.3 µg/mL (≈ 44.8 µM) with Leishmania infantum [3], 6.3 µg/mL (≈ 18.5 µM) with Leishmania infantum [6], 16.2 µg/mL (≈ 47.5 µM) in the series with Leishmania infantum [7] and 5.9 µg/mL (≈ 17.3 µM) in the series on Leishmania infantum [10]. Besides, the EC95 stood at 75.6 µg/mL (≈ 221 µM) in the series on Leishmania infantum [3], 72.1 µg/mL (≈ 211 µM) in the series with Leishmania infantum [6], 77.8 µg/mL (≈ 228 µM) in the series on Leishmania infantum [7] and 69.4 µg/mL (≈ 203 µM) with Leishmania infantum [10]. For the same compound, the selectivity ratio in series [4] was 4.7. The CC50 at 24 h in [5] is 71.6 µg/mL (≈ 210 µM). In addition, the selectivity ratio at 24 h in series [8] was 4.4. In addition, the results for the selectivity ratio at 48 h in series [9] and in series [11] were 11.2 and 10.6, respectively.
